Measurements as given in ChEMBL document CHEMBL1144540, “Analgesic agents without gastric damage: design and synthesis of structurally simple benzenesulfonanilide-type cyclooxygenase-1-selective inhibitors” (Bioorg Med Chem, 2007).
Activity calls are given as the source filed them. No cut-off for these calls is given here.

Tested on: Rattus norvegicus
Assay: Effect on gastric damage in rat assessed as induction of gastric ulcer at 10 mg/kg, po after 5 hrs
Type: functional, organism-based
Parameters: dose 10 mg/kg
Details: Stomach
How it was run: (§1)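 Male rats, 170–200 g, given a single oral dose in 0.5% CMC vehicle (n = 3–5 per group). Ulcer lengths were measured in millimetres and summed to give an overall gastric damage score per rat. Data are means with SEM.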

Row | SMILES | Activity
1 | COc1ccc2c(c1)c(CC(=O)O)c(C)n2C(=O)c1ccc(Cl)cc1 | Active

Tested on: Rattus norvegicus
Assay: Effect on gastric damage in rat assessed as induction of gastric ulcer at 30 mg/kg, po after 5 hrs
Type: functional, organism-based
Parameters: dose 30 mg/kg
Details: Stomach
How it was run: as §1

Row | SMILES | Activity
2 | CC(=O)Oc1ccccc1C(=O)O | Active

Target: T1, Prostaglandin G/H synthase 1 (Ovis aries) (UniProt P05979)
T1 sequence (whole entry): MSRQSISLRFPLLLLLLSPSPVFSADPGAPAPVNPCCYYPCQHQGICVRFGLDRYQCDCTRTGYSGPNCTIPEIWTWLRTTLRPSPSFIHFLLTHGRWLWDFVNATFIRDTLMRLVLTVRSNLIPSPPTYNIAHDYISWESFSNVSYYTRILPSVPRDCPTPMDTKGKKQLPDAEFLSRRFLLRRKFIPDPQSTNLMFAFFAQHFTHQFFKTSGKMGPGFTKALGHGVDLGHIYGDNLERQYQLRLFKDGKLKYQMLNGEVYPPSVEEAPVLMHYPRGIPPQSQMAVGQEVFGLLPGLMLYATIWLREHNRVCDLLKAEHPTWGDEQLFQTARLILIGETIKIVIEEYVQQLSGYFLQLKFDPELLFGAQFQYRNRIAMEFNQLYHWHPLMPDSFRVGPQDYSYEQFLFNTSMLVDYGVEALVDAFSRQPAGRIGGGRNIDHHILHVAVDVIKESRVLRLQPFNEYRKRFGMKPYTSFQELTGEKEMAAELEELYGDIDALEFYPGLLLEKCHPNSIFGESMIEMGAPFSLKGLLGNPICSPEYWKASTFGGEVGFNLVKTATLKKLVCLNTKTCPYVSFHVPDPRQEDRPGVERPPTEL
Assay: Inhibition of ovine COX1 at 100 uM
Details: not given
How it was run: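 Colorimetric ovine COX inhibitor screening kit, run per the supplier's protocol. […] Each experiment was run at least twice and the mean was reported.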

Row | SMILES | inhibition
3 | COc1ccc(N(C)S(=O)(=O)c2ccc(N)cc2)cc1 | 6%
4 | Cc1cc(C)cc(NS(=O)(=O)c2ccc(NS(C)(=O)=O)cc2)c1 | 0%
5 | COc1ccc(NS(=O)(=O)c2ccc(C(=O)O)cc2)cc1 | 3%
6 | CN(c1ccc(N)cc1)S(=O)(=O)c1ccc(Cl)cc1 | 68%
7 | CCCN(c1ccc(Cl)cc1)S(=O)(=O)c1ccc(N)cc1 | 0%
8 | Cc1ccccc1NS(=O)(=O)c1ccc(NS(C)(=O)=O)cc1 | 0%
9 | CS(=O)(=O)Nc1ccc(S(=O)(=O)Nc2cc(C(F)(F)F)cc(C(F)(F)F)c2)cc1 | 0%
10 | CN(c1ccc(Cl)cc1)S(=O)(=O)c1cccc(N)c1 | 39%
11 | O=[N+]([O-])c1ccc(S(=O)(=O)Nc2cc(C(F)(F)F)cc(C(F)(F)F)c2)cc1 | 19%
12 | CN(c1ccc(I)cc1)S(=O)(=O)c1ccc(N)cc1 | 18%
13 | O=C(O)c1ccc(S(=O)(=O)Nc2ccc(C(F)(F)F)cc2)cc1 | 0%
14 | Nc1ccc(NS(=O)(=O)c2ccc(Cl)cc2)c(C(F)(F)F)c1 | 7%
15 | Cc1cc(N)ccc1N(C)S(=O)(=O)c1ccc(Cl)cc1 | 77%
16 | CN(c1ccc(Cl)cc1)S(=O)(=O)c1ccc(N)cc1 | 78%
17 | Nc1ccc(S(=O)(=O)Nc2cc(C(F)(F)F)cc(C(F)(F)F)c2)cc1 | 30%
18 | COc1ccc(NS(=O)(=O)c2ccc(NS(C)(=O)=O)cc2)cc1 | 8%
19 | CCN(c1ccc(Cl)cc1)S(=O)(=O)c1ccc(N)cc1 | 10%
20 | CS(=O)(=O)Nc1ccc(S(=O)(=O)Nc2ccc(C(F)(F)F)cc2)cc1 | 8%
21 | COc1cc(N)ccc1N(C)S(=O)(=O)c1ccc(Cl)cc1 | 73%
22 | COc1ccc(NS(=O)(=O)c2ccc([N+](=O)[O-])cc2)cc1 | 0%
23 | CN(c1ccc(C(F)(F)F)cc1)S(=O)(=O)c1ccc(N)cc1 | 9%
24 | CN(c1ccc(F)cc1)S(=O)(=O)c1ccc(N)cc1 | 0%
25 | CS(=O)(=O)Nc1ccc(S(=O)(=O)Nc2ccc(Cl)cc2)cc1 | 11%
26 | O=C(O)c1ccc(S(=O)(=O)Nc2cc(C(F)(F)F)cc(C(F)(F)F)c2)cc1 | 25%
27 | O=[N+]([O-])c1ccc(S(=O)(=O)Nc2ccc(C(F)(F)F)cc2)cc1 | 1%
28 | O=[N+]([O-])c1ccc(S(=O)(=O)Nc2ccc(Cl)cc2)cc1 | 6%

Continued, values first:

Row | inhibition | SMILES
29 | 0% | Cc1cccc(NS(=O)(=O)c2ccc(C(=O)O)cc2)c1
30 | 53% | Nc1ccc(S(=O)(=O)Nc2ccccc2Cl)cc1
31 | 3% | Cc1cccc(NS(=O)(=O)c2ccc([N+](=O)[O-])cc2)c1
32 | 18% | Nc1ccc(S(=O)(=O)Nc2cccc(Cl)c2)cc1
33 | 23% | Nc1ccc(S(=O)(=O)Nc2ccc(Br)cc2)cc1
34 | 3% | Nc1ccc(NS(=O)(=O)c2ccc(Cl)cc2)cc1
35 | 11% | O=C(O)c1ccc(S(=O)(=O)Nc2ccccc2)cc1
36 | 6% | Nc1ccc(S(=O)(=O)Nc2ccc(Cl)cc2Cl)cc1
37 | 12% | Cc1ccc(NS(=O)(=O)c2ccc(NS(C)(=O)=O)cc2)cc1
38 | 0% | CS(=O)(=O)Nc1ccc(S(=O)(=O)Nc2ccccc2)cc1
39 | 14% | Nc1ccc(S(=O)(=O)Nc2ccc(C(F)(F)F)cc2)cc1
40 | 18% | Nc1ccc(S(=O)(=O)Nc2ccc(I)cc2)cc1
41 | 1% | COc1cc(N)ccc1NS(=O)(=O)c1ccc(Cl)cc1
42 | 70% | Nc1ccc(S(=O)(=O)Nc2ccc(Cl)cc2)cc1
43 | 13% | Cc1cc(C)cc(NS(=O)(=O)c2ccc(N)cc2)c1
44 | 52% | Cc1ccc(NS(=O)(=O)c2ccc(N)cc2)cc1
45 | 0% | Nc1ccc(S(=O)(=O)Nc2ccccc2)cc1
46 | 3% | Cc1cccc(NS(=O)(=O)c2ccc(NS(C)(=O)=O)cc2)c1
47 | 21% | Cc1ccc(N(C)S(=O)(=O)c2ccc(N)cc2)cc1
48 | 48% | CN(c1ccccc1)S(=O)(=O)c1ccc(N)cc1
49 | 0% | O=[N+]([O-])c1ccc(S(=O)(=O)Nc2ccccc2)cc1
50 | 21% | Cc1ccccc1NS(=O)(=O)c1ccc(C(=O)O)cc1
51 | 5% | Cc1ccccc1NS(=O)(=O)c1ccc(N)cc1
52 | 21% | CN(c1ccc(Br)cc1)S(=O)(=O)c1ccc(N)cc1
53 | 8% | Cc1cccc(NS(=O)(=O)c2ccc(N)cc2)c1
54 | 0% | Cc1cc(C)cc(NS(=O)(=O)c2ccc([N+](=O)[O-])cc2)c1
55 | 7% | Cc1cc(N)ccc1NS(=O)(=O)c1ccc(Cl)cc1
56 | 44% | Cc1ccc(NS(=O)(=O)c2ccc([N+](=O)[O-])cc2)cc1
57 | 15% | Nc1ccc(S(=O)(=O)Nc2ccc(F)cc2)cc1
58 | 0% | Cc1ccccc1NS(=O)(=O)c1ccc([N+](=O)[O-])cc1

Target: T2, Prostaglandin G/H synthase 1 (Ovis aries, UniProt P05979)
T2 sequence (P05979 whole entry): T1 sequence (whole entry)
Assay: Inhibition of ovine COX1
Details: not given
How it was run: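 Colorimetric ovine COX inhibitor screening kit, run per the supplier's protocol. Each experiment was run at least twice and the mean was reported.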

Row | IC50 | SMILES
59 | 9.2 µM | CN(c1ccc(N)cc1)S(=O)(=O)c1ccc(Cl)cc1
60 | 12 µM | Nc1ccc(S(=O)(=O)Nc2ccc(Cl)cc2)cc1
61 | 26 µM | Cc1cc(N)ccc1N(C)S(=O)(=O)c1ccc(Cl)cc1
62 | 3.2 µM | CN(c1ccc(Cl)cc1)S(=O)(=O)c1ccc(N)cc1
63 | 20 µM | COc1cc(N)ccc1N(C)S(=O)(=O)c1ccc(Cl)cc1
